Laboratory results taken from ChEMBL document CHEMBL3585276, “Topoisomerase I and II inhibitory activity, cytotoxicity, and structure-activity relationship study of dihydroxylated 2,6-diphenyl-4-aryl pyridines” (Bioorg Med Chem, 2015).

Columns and labels:
HeLa = test: Cytotoxicity against human HeLa cells measured on day 4 by CCK8 assay; assay type: functional, cell-based; conditions: 96 h
Procedure, shortened: (§1)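 Cells seeded at […], grown overnight in medium with 10% FBS at 37 °C under 5% CO2. On day 2 they were serum-starved 4 h, then exposed to graded compound concentrations. On day 4 CCK-8 was added for a further 4 h and absorbance read at 450 nm. IC50 came from a four-parameter logistic fit, mean ± SD of three experiments in triplicate.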

[1] = biological target: DNA topoisomerase 2-alpha (Homo sapiens) (UniProt P11388); test: Inhibition of recombinant human DNA topoisomerase-2alpha using supercoiled pBR322 plasmid DNA as substrate at 20 uM after 30 mins by agarose gel electrophoresis relative to control
Procedure, shortened: (§2)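 200 ng supercoiled pBR322 with 1 unit human topo II, incubated 30 min at 30 °C with or without compound in 10 mM Tris–HCl pH 7.9, 50 mM NaCl, 5 mM MgCl2, 1 mM EDTA, 1 mM ATP and 15 µg/mL BSA. Reaction was stopped with 7 mM EDTA and run on 1% agarose in TAE at 25 V. Gel was stained with ethidium bromide, visualized under UV, and supercoiled DNA quantitated densitometrically.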

[2] = biological target: DNA topoisomerase 2-alpha (Homo sapiens) (UniProt P11388); test: Inhibition of recombinant human DNA topoisomerase-2alpha using supercoiled pBR322 plasmid DNA as substrate at 100 uM after 30 mins by agarose gel electrophoresis relative to control; procedure, shortened: as §2
DU-145 = test: Cytotoxicity against human DU145 cells measured on day 4 by CCK8 assay; assay type: functional, cell-based; conditions: DU-145, 96 h; procedure, shortened: as §1
T47D = test: Cytotoxicity against human T47D cells measured on day 4 by CCK8 assay; assay type: functional, cell-based; conditions: 96 h; procedure, shortened: as §1
[3] = biological target: T1, DNA topoisomerase 1 (Homo sapiens) (UniProt P11387); test: Inhibition of recombinant human DNA topoisomerase-1 assessed as relaxation of supercoiled DNA pBR322 at 100 uM after 30 mins by agarose gel electrophoresis relative to control
T1 sequence (whole entry): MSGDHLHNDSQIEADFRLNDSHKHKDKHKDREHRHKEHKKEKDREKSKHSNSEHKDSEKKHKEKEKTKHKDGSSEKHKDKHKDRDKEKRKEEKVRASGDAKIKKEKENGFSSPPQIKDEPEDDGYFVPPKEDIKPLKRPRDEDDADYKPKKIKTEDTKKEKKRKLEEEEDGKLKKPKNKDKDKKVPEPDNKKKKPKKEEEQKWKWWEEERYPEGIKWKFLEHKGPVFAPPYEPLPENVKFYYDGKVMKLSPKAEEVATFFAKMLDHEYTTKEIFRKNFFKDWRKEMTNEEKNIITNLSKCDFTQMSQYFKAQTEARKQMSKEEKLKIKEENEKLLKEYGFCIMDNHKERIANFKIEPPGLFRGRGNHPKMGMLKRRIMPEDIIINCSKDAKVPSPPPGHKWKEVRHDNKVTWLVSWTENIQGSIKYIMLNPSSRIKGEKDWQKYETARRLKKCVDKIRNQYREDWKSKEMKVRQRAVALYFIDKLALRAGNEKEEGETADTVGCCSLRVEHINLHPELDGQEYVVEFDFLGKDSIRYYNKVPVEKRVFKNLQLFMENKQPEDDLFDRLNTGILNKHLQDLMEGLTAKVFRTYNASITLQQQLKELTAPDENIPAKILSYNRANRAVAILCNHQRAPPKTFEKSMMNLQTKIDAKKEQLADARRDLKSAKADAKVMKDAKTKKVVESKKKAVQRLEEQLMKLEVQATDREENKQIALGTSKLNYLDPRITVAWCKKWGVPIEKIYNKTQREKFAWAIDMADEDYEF
Procedure, shortened: (§3)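 Relaxation assay with 100 ng pBR322 plasmid DNA and 1 unit recombinant human topo I. Buffer was 10 mM Tris–HCl pH 7.9, 150 mM NaCl, 0.1% BSA, 1 mM spermidine and 5% glycerol, incubated 37 °C for 30 min with or without compound. Products were run on a 1% agarose gel in TAE at 15 V for 7 h and stained with ethidium bromide (0.5 µg/mL) for 30 min.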

HCT-15 = test: Cytotoxicity against human HCT15 cells measured on day 4 by CCK8 assay; assay type: functional, cell-based; conditions: HCT-15, 96 h; procedure, shortened: as §1
[4] = biological target: T1, DNA topoisomerase 1 (Homo sapiens); test: Inhibition of recombinant human DNA topoisomerase-1 assessed as relaxation of supercoiled DNA pBR322 at 20 uM after 30 mins by agarose gel electrophoresis relative to control; procedure, shortened: as §3

Chain of DNA topoisomerase 2-alpha (Homo sapiens) (P11388 whole entry): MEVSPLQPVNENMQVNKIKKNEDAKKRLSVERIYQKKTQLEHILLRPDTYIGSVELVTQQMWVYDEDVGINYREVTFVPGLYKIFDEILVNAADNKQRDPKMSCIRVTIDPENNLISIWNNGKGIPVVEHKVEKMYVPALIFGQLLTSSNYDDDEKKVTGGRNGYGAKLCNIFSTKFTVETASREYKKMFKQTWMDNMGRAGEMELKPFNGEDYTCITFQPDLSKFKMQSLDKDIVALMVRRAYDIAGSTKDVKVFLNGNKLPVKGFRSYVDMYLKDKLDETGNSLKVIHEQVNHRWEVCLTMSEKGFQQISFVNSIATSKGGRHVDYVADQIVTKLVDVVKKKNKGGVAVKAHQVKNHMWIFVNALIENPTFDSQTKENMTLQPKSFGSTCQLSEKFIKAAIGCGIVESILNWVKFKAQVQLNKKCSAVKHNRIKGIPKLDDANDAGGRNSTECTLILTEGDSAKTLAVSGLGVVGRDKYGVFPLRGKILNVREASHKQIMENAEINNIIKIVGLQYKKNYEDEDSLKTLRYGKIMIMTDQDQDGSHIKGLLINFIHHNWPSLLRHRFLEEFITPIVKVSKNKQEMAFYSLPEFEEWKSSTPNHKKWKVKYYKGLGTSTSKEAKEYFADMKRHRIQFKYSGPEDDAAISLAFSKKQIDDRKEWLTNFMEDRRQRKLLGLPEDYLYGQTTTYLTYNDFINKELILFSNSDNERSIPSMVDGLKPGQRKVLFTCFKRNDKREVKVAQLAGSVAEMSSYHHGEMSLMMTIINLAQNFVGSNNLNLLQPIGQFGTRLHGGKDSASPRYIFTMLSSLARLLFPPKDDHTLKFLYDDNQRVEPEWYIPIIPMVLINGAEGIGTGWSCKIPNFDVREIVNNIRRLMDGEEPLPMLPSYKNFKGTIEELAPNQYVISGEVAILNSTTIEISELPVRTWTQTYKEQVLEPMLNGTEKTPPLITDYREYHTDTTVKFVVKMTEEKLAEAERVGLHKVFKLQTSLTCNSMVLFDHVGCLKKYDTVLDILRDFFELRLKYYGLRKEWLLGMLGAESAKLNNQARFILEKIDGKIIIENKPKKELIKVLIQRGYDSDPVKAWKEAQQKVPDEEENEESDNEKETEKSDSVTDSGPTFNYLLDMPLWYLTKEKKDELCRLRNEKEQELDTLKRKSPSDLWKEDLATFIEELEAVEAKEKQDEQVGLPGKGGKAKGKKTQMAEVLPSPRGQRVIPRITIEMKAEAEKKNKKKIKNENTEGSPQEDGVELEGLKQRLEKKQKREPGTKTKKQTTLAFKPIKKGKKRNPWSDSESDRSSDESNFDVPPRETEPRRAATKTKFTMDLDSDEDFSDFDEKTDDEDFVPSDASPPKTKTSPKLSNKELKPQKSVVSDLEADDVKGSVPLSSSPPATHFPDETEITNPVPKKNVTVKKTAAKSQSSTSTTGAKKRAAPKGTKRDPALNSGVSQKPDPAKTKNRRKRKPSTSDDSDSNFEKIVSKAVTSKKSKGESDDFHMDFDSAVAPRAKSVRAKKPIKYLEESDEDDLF

Compound	IC50 (HeLa)	inhibition [1]	inhibition [2]	IC50 (DU-145)	IC50 (T47D)	inhibition [3]	IC50 (HCT-15)	inhibition [4]
Oc1ccc(-c2cc(-c3ccoc3)cc(-c3ccccc3O)n2)cc1	> 50 µM	12.8%	69.3%	28 µM	> 50 µM	30.1%	> 50 µM	3.9%
Oc1cccc(-c2cc(-c3ccccn3)cc(-c3ccccc3O)n2)c1	2.02 µM	1.5%	62.5%	17.1 µM	2.56 µM	35.4%	> 50 µM	0.1%
Oc1ccc(-c2cc(-c3cccnc3)cc(-c3ccc(O)cc3)n2)cc1	0.6 µM	25.7%	65.8%	0.24 µM	2.03 µM	8.7%	0.84 µM	5%
Oc1ccc(-c2cc(-c3cccs3)cc(-c3ccc(O)cc3)n2)cc1	> 50 µM	30.3%	74.6%	2.19 µM	11.7 µM	86.3%	> 50 µM	0.9%
Oc1ccc(-c2cc(-c3ccco3)cc(-c3ccc(O)cc3)n2)cc1	> 50 µM	48.4%	92.3%	> 50 µM	21.1 µM	100%	14 µM	0%
Oc1cccc(-c2cc(-c3cccnc3)cc(-c3ccccc3O)n2)c1	7.53 µM	8.1%	55.2%	5.58 µM	6.23 µM	1.9%	8.28 µM	0%
Oc1cccc(-c2cc(-c3cccs3)cc(-c3cccc(O)c3)n2)c1	1.69 µM	22.3%	78.3%	1.63 µM	0.77 µM	91.7%	3.48 µM	0%
Oc1cccc(-c2cc(-c3cccs3)cc(-c3ccccc3O)n2)c1	> 50 µM	12.1%	78.1%	9.3 µM	> 50 µM	83.2%	> 50 µM	1.5%
Oc1cccc(-c2cc(-c3ccsc3)cc(-c3cccc(O)c3)n2)c1	16.6 µM	23%	88.1%	1.31 µM	1.51 µM	59.2%	1.63 µM	4.5%
